Data as given in ChEMBL document CHEMBL1139439, “Folate-synthesizing enzyme system as target for development of inhibitors and inhibitor combinations against Candida albicans-synthesis and biological activity of new 2,4-diaminopyrimidines and 4'-substituted 4-aminodiphenyl sulfones” (J Med Chem, 2004).
pIC50: −log10 of the molar value. Converted amounts (≈) assume the structure as drawn.

Key:
Candida albicans [1] = test: Inhibitory effect on Candida albicans wild type YEM14 Strain; assay type: functional
In short: (§1)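 MICs were determined by serial dilution in RPMI medium. MIC is the lowest concentration giving culture turbidity ≤20% of the control culture.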

Dihydrofolate reductase [2] = biological target: T1, Dihydrofolate reductase (Candida albicans, UniProt P22906); test: Inhibitory activity against cell free dihydrofolate reductase (DHFR) from Candida albicans; details: read-out: I50
T1 sequence (P22906 whole entry): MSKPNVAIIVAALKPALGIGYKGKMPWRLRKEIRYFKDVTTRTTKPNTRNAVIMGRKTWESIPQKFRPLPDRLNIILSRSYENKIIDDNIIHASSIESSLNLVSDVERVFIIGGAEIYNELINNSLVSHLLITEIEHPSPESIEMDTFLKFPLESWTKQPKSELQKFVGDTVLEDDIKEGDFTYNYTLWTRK

Nakaseomyces glabratus [3] = test: Inhibitory effect on Candida glabrata YEM88 CgCDR1 CgCDR2up Strain; assay type: functional
In short: (§2)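 For C. glabrata strains, MICs were determined by serial dilution in RPMI medium and read after 48 h. MIC is the lowest concentration giving turbidity ≤20% of the control culture.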

Dihydrofolate reductase [4] = biological target: T2, Dihydrofolate reductase (Rattus norvegicus, UniProt Q920D2); test: (§3) Inhibitory activity against cell free dihydrofolate reductase (DHFR) from rat; details: read-out: I50
T2 sequence (Q920D2 whole entry): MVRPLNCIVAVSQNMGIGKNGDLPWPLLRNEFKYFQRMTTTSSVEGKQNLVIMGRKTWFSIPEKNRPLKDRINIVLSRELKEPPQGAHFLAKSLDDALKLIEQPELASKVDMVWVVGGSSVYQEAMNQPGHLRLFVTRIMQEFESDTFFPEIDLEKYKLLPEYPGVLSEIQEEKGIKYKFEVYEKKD
In short: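 Commercially sourced rat DHFR was preincubated 5 min at 25 °C with 0.1 mM NADPH and varying inhibitor in 0.1 M Tris, pH 7.24. The reaction was started with 0.03 mM dihydrofolate and followed as the fall in absorbance at 340 nm over time. I50 was taken as the inhibitor concentration halving reaction velocity, fitted by nonlinear regression.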

Candida albicans [5] = test: Inhibitory effect on Candida albicans YEM27 quad deletion Strain; assay type: functional; in short: as §1
Nakaseomyces glabratus [6] = test: Inhibitory effect on Candida glabrata YEM75 WT Strain; assay type: functional; in short: as §2
Candida albicans [7] = test: Inhibitory effect on Candida albicans wild type YEM30 Strain; assay type: functional; in short: as §1
Candida albicans [8] = test: Inhibitory effect on Candida albicans YEM12 Strain; assay type: functional; in short: as §1
Candida albicans [9] = test: Inhibitory effect on Candida albicans YEM15 CDR1CDR2up Strain; assay type: functional; in short: as §1
Candida albicans [10] = test: Inhibitory effect on Candida albicans YEM13 BENup Strain; assay type: functional; in short: as §1
Nakaseomyces glabratus [11] = test: Inhibitory effect on Candida glabrata YEM216 pCDR1pCDR2pBEN YEM75 WT Strain; assay type: functional; in short: as §2
Dihydrofolate reductase [12] = biological target: T2, Dihydrofolate reductase; test: as §3; details: read-out: I50; remark: listed apart in the source
Nakaseomyces glabratus [13] = test: IInhibitory effect on Candida glabrata YEM75 WT Strain; assay type: functional; in short: as §2

| pIC50 (Dihydrofolate reductase [12]) | MIC (Nakaseomyces glabratus [13]) [µg/mL] | SMILES | MIC (Candida albicans [1]) [µg/mL] | pIC50 (Dihydrofolate reductase [2]) | MIC (Nakaseomyces glabratus [3]) [µg/mL] | pIC50 (Dihydrofolate reductase [4]) | MIC (Candida albicans [5]) [µg/mL] | MIC (Nakaseomyces glabratus [6]) [µg/mL] | MIC (Candida albicans [7]) [µg/mL] | MIC (Candida albicans [8]) [µg/mL] | MIC (Candida albicans [9]) [µg/mL] | MIC (Candida albicans [10]) [µg/mL] | MIC (Nakaseomyces glabratus [11]) [µg/mL] |
| --- | --- | --- | --- | --- | --- | --- | --- | --- | --- | --- | --- | --- | --- |
| – | – | COc1cc(OC)cc(N2C3CCC2CC(c2cnc(N)nc2N)C3)c1 (configuration not stated) | 64 (≈ 180 µM) | 7.59 | 32 (≈ 90 µM) | 7.08 | 1 (≈ 2.81 µM) | 4 (≈ 11.3 µM) | 32 (≈ 90 µM) | 16 (≈ 45 µM) | > 64 | > 64 | 4 (≈ 11.3 µM) |
| 5.14 | > 64 | COc1cc(Cc2cnc(N)nc2N)ccc1OCCNc1ccc(S(=O)(=O)c2ccc(N)cc2)cc1 | > 64 | 6.47 | > 64 | – | > 64 | – | > 64 | > 64 | > 64 | > 64 | > 64 |
